This data set is described as follows: Toxicity liver stage against HepG2, at 10uM. It counts as cell-based. Details: test concentration 10 uM, cell line HepG2-A16-CD81EGFP. The conditions noted are these: human, HepG2-A16-CD81EGFP cells; read-out: INHIBITION
In outline: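 Uninfected HepG2-A16-CD81EGFP cells, 3 × 10^3 per well, 1536-well, plated on prespotted compound at 10 μM final, parasite-free screening media added to match infected plates; puromycin 10 μM positive, DMSO 0.5% negative; run in parallel with 48 h PbLuc assay at 37 °C, 5% CO2; viability by CellTiter-Glo luminescence, normalized to controls.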

On to `CNC(=O)c1cc2c(nc1NCC1CC1)CCN(CC1CC1)CC2`, for which the cytotoxicity at 10 µM amounted to 0.864%.

Take `CC(C)n1nnc(CC(=O)NCC2(c3cccc(F)c3)CCCC2)n1`: the cytotoxicity at 10 µM amounted to 4.5%.

For the compound `CCO[C@H]1CO[C@@]2(CCCN(C(=O)c3ccc(OC)c(F)c3)C2)C1`, the cytotoxicity at 10 µM turned out to be 5.69%.

For the compound `CCOc1cc(F)ccc1NC(=O)NCC(c1cnn(C)c1)N(C)C` (stereo not drawn), the cytotoxicity at 10 µM is 5.09%.

For the compound `Cc1cc(C)nc(N2CCC(c3cc(CCO)[nH]n3)C2)n1` (stereo not drawn), the cytotoxicity at 10 µM came out at 4.15%.

With `CCn1cnc(NC(=O)NCC2CCS(=O)(=O)CC2)n1`, the cytotoxicity at 10 µM is 5.08%.

For the compound `COCCC(=O)N1CCCC(CCC(=O)NCc2cccc(OC)c2)C1` (stereo not drawn), the cytotoxicity at 10 µM was found to be 23.1%.

Turning to `COc1c(CNCc2ccc(S(C)(=O)=O)cc2)c(C)nn1C`, the cytotoxicity at 10 µM was -8.27%.

With `Cc1ccc([C@@H]2CN(S(=O)(=O)c3cc(C)ccc3F)C[C@H]2N(C)C)cc1`, the cytotoxicity at 10 µM is -7.21%.

Turning to `CC(C)Cc1nc(CNCc2cccc(N3CCCC3=O)c2)no1`, the cytotoxicity at 10 µM came to 0.753%.

With `CCCNc1ccc(C(=O)NCCc2cccc(OC)c2)cn1`, the cytotoxicity at 10 µM worked out at 0.267%.

Turning to `c1csc(-c2nc(CNC3CCc4ncnn4C3)cs2)c1` (stereo not drawn), the cytotoxicity at 10 µM turned out to be 2.07%.

As for `Cc1cc(Nc2cnccn2)cc(C2CCCN2)n1` (stereo not drawn), the cytotoxicity at 10 µM was 2.54%.

In the case of `CN(C)c1ncc2c(O)nc(C3CCNCC3)cc2n1`, the cytotoxicity at 10 µM was 13.3%.

`COCCCN1CCCC12CCN(Cc1cccnc1OC)CC2`: the cytotoxicity at 10 µM came out at 11.8%.

On to `CCn1cc(CN2C[C@@H]3CC[C@H]2CN(C(=O)c2cnccn2)C3)cn1`, for which the cytotoxicity at 10 µM was -8.39%.

Turning to `CCCc1nnsc1C(=O)NCC1CCN(c2ncccn2)CC1`, the cytotoxicity at 10 µM was 10.6%.

`C/N=C1\c2cc3cc(OC)ccc3n2CCN1Cc1ccccc1`: the cytotoxicity at 10 µM stood at 80.4%.

With `Cc1nc(NCC2CC2)nc2c1COCC21CCN(C(=O)C(C)(C)C)C1` (stereo not drawn), the cytotoxicity at 10 µM is -77.8%.

Take `O=C([C@H]1C[C@H]2OCC[C@H]2N(Cc2ccncc2)C1)N1CCCCO1`: the cytotoxicity at 10 µM was -9.01%.

Consider `CCc1nc(C)c(C2CC(=O)Nc3c2c(-c2cccnc2)nn3C)[nH]1` (stereo not drawn), for which the cytotoxicity at 10 µM was -8.13%.

For the compound `Cc1ccc(S(=O)(=O)NCCNC(=O)c2cncnc2C)cc1`, the cytotoxicity at 10 µM is -1.51%.

As for `Cn1cc(NC(=O)NCc2ccsc2)ccc1=O`, the cytotoxicity at 10 µM was -10.2%.

Consider `C1=C(CNC2CCc3ncnn3C2)COc2ccccc21` (stereo not drawn), for which the cytotoxicity at 10 µM was -2.28%.

On to `COc1cc(CSc2nnc(N)n2C2CC2)ccc1SC`, for which the cytotoxicity at 10 µM was -6.09%.

`CC(NC1(CNC(=O)OC(C)(C)C)CCOCC1)c1ccccc1` (stereo not drawn): the cytotoxicity at 10 µM came out at 3.63%.

In the case of `CNc1nc(C2CCCCN2C(=O)C(C)(C)OC)nc2c1CN(C)CC2` (stereo not drawn), the cytotoxicity at 10 µM is -6.61%.

Regarding `CC(C)C(=O)NC1COC2(CCN(C(=O)c3ccc[nH]3)CC2)C1` (stereo not drawn), the cytotoxicity at 10 µM came to 6.15%.

For the compound `Cc1nc(NC(C)C)nc2c1CN(Cc1cccs1)CC2`, the cytotoxicity at 10 µM worked out at 0.718%.

Turning to `CN(c1ncccc1C#N)C1CCN(CCc2ccncc2)CC1`, the cytotoxicity at 10 µM amounted to 28.7%.

For `Cc1cc(C)n(-c2ccc(CNCc3cccc(C#N)c3)cn2)n1`, the cytotoxicity at 10 µM is -10.2%.

With `Cc1ccc(C(=O)N[C@H]2CN(CCO)C[C@@H]2C2CC2)cc1Cl`, the cytotoxicity at 10 µM turned out to be 6.93%.

Take `CCOCCCNC(=O)CCSCc1csc(C)n1`: the cytotoxicity at 10 µM is -3.57%.

Regarding `Cc1cc2ncn(C[C@]3(O)CCCN4CCCC[C@@H]43)c2cc1C`, the cytotoxicity at 10 µM is -2.42%.

As for `CCOC(C)c1noc(CN2CCCNCC2)n1` (stereo not drawn), the cytotoxicity at 10 µM came out at 5.44%.

For `COc1cc2nc(C)n(CC(=O)NCCC(C)C)c(=O)c2cc1OC`, the cytotoxicity at 10 µM was -3.79%.

For the compound `CC1CCN(S(=O)(=O)N2CCn3cccc3C2C)CC1` (stereo not drawn), the cytotoxicity at 10 µM was -0.224%.

For `CC1CN(CC(=O)NCc2ccccc2)CCN1Cc1nccn1C` (stereo not drawn), the cytotoxicity at 10 µM is -16.2%.

With `CC(C)(C)C(=O)NCCNCc1ccc(Cl)c2cccnc12`, the cytotoxicity at 10 µM is -11.4%.

For `CN1CCC2(CC1)CC(NC(=O)c1csnn1)c1ccccc1O2` (stereo not drawn), the cytotoxicity at 10 µM is -95.4%.

Consider `Cn1c(C(=O)NC(Cc2ccsc2)c2cccnc2)cc(=O)n(C)c1=O` (stereo not drawn), for which the cytotoxicity at 10 µM came to 2.61%.

On to `COc1ccc(NC(C)C(=O)N2CCCC2)cn1` (stereo not drawn), for which the cytotoxicity at 10 µM was -4.96%.

In the case of `O=C(NCC1CC1)c1nc(COc2ccc3c(c2)OCO3)no1`, the cytotoxicity at 10 µM was 8.89%.

Turning to `CCc1cnc(C)nc1N(C)CCCc1cnn(C)c1`, the cytotoxicity at 10 µM is -10%.

For the compound `COCC(C)NC(=O)c1cncc(Br)c1` (stereo not drawn), the cytotoxicity at 10 µM came out at 3.73%.

With `O=C(c1ccccn1)N1CCC2(CNS(=O)(=O)c3cnccc3O2)C1` (stereo not drawn), the cytotoxicity at 10 µM is 14.5%.

For the compound `COCCc1noc(-c2ccc(=O)[nH]c2)n1`, the cytotoxicity at 10 µM was -3.61%.

Consider `O=C(NCC1CC1)[C@H]1C[C@H]2CN(S(=O)(=O)Cc3ccccc3)C[C@@H]1O2`, for which the cytotoxicity at 10 µM was found to be 7.56%.

As for `CN(C)CCOC1CC2(CCN(c3cnccn3)CC2)c2ccccc21` (stereo not drawn), the cytotoxicity at 10 µM was -2.69%.

Turning to `CC(=O)N1CCOC2(CCCN(C(=O)c3ccc(Cl)cc3)C2)C1` (stereo not drawn), the cytotoxicity at 10 µM was -66.6%.

As for `CC(O)CN1CCC(CNCCOCC(F)(F)F)CC1` (stereo not drawn), the cytotoxicity at 10 µM was found to be 4.91%.

As for `Cn1ccnc1CNC(=O)N(CCCO)C1CCCc2ccccc21` (stereo not drawn), the cytotoxicity at 10 µM was -6.19%.

For `CC(=O)N[C@H]1C[C@@H](c2nc(-c3ccc4c(c3)OCO4)no2)N(C)C1`, the cytotoxicity at 10 µM is -2.92%.

With `CC[C@@H](CO)Nc1nccc(-c2c[nH]c3cc(C(=O)OC)ccc23)n1`, the cytotoxicity at 10 µM turned out to be 67.7%.

On to `O=C(NCCC1=CCCCC1)NC1CCCc2c1cnn2CCO` (stereo not drawn), for which the cytotoxicity at 10 µM is -6.95%.

As for `CCn1cc(CN2CCCN(C(=O)c3sc(C)nc3C)CC2)cn1`, the cytotoxicity at 10 µM is -14.4%.

In the case of `CN(C)c1cc(C2CCCN(S(=O)(=O)c3cn[nH]c3)C2)ccn1` (stereo not drawn), the cytotoxicity at 10 µM is -0.24%.

As to `Cc1cc(C(=O)NCc2ccccn2)no1`, the cytotoxicity at 10 µM was -9.95%.

As to `CCCc1cc(NC2CCc3ncnn3C2)n2ncnc2n1` (stereo not drawn), the cytotoxicity at 10 µM was -4.17%.

On to `CN1CCCC1c1ccc(C(=O)N2CCc3ccccc3C2)s1` (stereo not drawn), for which the cytotoxicity at 10 µM stood at 1.66%.

Regarding `CCOCC1CN(C(=O)N(C)C)Cc2nnn(CC3CC3)c21` (stereo not drawn), the cytotoxicity at 10 µM is -6.26%.

`CS(=O)(=O)N1CCN2C(=O)N(C3CCOCC3)C[C@H]2C1`: the cytotoxicity at 10 µM amounted to 5.76%.

Consider `Cn1cnn(CC(=O)NCc2ccccc2F)c1=O`, for which the cytotoxicity at 10 µM worked out at 2.4%.

Turning to `CCN1CCOC(CNCc2c(Cl)nc3ccccn23)C1` (stereo not drawn), the cytotoxicity at 10 µM was determined as 0.174%.

With `Cn1cccc1-c1cc(C(=O)N2CCCC2c2cccnc2)[nH]n1` (stereo not drawn), the cytotoxicity at 10 µM is -9.32%.

As for `Cc1ccccc1OCCN(C)C(=O)NC(C)c1nncn1C` (stereo not drawn), the cytotoxicity at 10 µM is -12.5%.

On to `O=c1[nH]c2c(c(=O)n1C1CCCCC1)CCC2Nc1ccccc1Cl` (stereo not drawn), for which the cytotoxicity at 10 µM is -10.4%.

As for `O=C(CSc1nccc(-c2ccc3c(c2)OCO3)n1)N1CCOCC1`, the cytotoxicity at 10 µM is -8.3%.

On to `CCOC(=O)[C@]12CCCN(Cc3nccs3)C[C@H]1CN(CC(C)C)C2`, for which the cytotoxicity at 10 µM is -2.85%.

`C(=C\c1ccc(CN2CCCC2)cn1)/c1ccccc1`: the cytotoxicity at 10 µM came out at 9.81%.

In the case of `O=C(c1coc2ccccc12)N1CCS(=O)(=O)CC1`, the cytotoxicity at 10 µM was 2.64%.

With `Cc1cc(C)n(Cc2cccc(C(=O)N(CCC#N)CCC#N)c2)n1`, the cytotoxicity at 10 µM came out at 13.1%.

As for `Cc1ncccc1C(=O)NC1(c2cccc(F)c2)CCOCC1`, the cytotoxicity at 10 µM stood at 10.3%.

`O=C(c1ccoc1)N1CCC(NCc2ccccc2-n2ccnc2)CC1`: the cytotoxicity at 10 µM was 5.89%.

Take `CC(C)c1csc(C(=O)N2CCCC(Cn3cc(CO)nn3)C2)n1` (stereo not drawn): the cytotoxicity at 10 µM was determined as 6.29%.

For the compound `O=C(NCCC(=O)N1CCCc2ccccc21)c1c(O)cc(F)cc1F`, the cytotoxicity at 10 µM was determined as 1.35%.

On to `Cc1cc(C)n(CC(=O)N2CCC(Nc3cccnn3)CC2)n1`, for which the cytotoxicity at 10 µM was -0.397%.

`COc1ccccc1OCC(=O)NS(=O)(=O)c1ccc(C)s1`: the cytotoxicity at 10 µM is -12.7%.

Consider `Fc1cc(Cl)cnc1N1CCCC(c2nccn2Cc2ccncc2)C1` (stereo not drawn), for which the cytotoxicity at 10 µM was -2%.

For the compound `CCN1CC2(CC1=O)CN(C(=O)N(C)C)CCN(S(C)(=O)=O)C2` (stereo not drawn), the cytotoxicity at 10 µM is -0.757%.

Take `CCCc1nc(C)c(C(=O)NCCN2CCN(CC)CC2)s1`: the cytotoxicity at 10 µM is -10.6%.

Consider `Cc1ncsc1C(=O)N1CC(C)Sc2ccccc21` (stereo not drawn), for which the cytotoxicity at 10 µM is -0.663%.

With `CCOc1nn(CC)cc1-c1nnc(SCc2cccnc2)n1C`, the cytotoxicity at 10 µM worked out at 5.97%.

In the case of `Cc1nc(CN2CCO[C@@H]3CN(C(=O)NC(C)C)CC[C@@H]3C2)cs1`, the cytotoxicity at 10 µM was determined as 0.41%.

On to `Brc1cnc(NCCCOCC2CCOC2)nc1` (stereo not drawn), for which the cytotoxicity at 10 µM is -2.15%.

For the compound `CC(C)(C)c1noc(CN2CCCN(Cc3cccs3)CC2)n1`, the cytotoxicity at 10 µM is -8.8%.

Consider `CCc1cn[nH]c1C1CCN(C(=O)c2cc(C#N)c(=O)[nH]c2C)CC1`, for which the cytotoxicity at 10 µM was 2.39%.

For `CN(Cc1ccc(Cl)c(F)c1)C(=O)CCc1ccncc1`, the cytotoxicity at 10 µM came to 3.31%.

`Cc1ncc2c(n1)CCCC2NC(=O)c1ccccc1C(=O)O` (stereo not drawn): the cytotoxicity at 10 µM was -11.7%.

`CC(C)(C)n1ncc2c1NC(=O)CC2c1cccc(O)c1` (stereo not drawn): the cytotoxicity at 10 µM was -6.36%.

As for `c1ccc(CCCn2ccnc2-c2cn(C3CCNCC3)nn2)nc1`, the cytotoxicity at 10 µM was -1.86%.

As to `Cn1ccnc1C(=O)N1CCC2(CCN2CC2CC2)C1` (stereo not drawn), the cytotoxicity at 10 µM amounted to 11.8%.

On to `COC(=O)COc1cccc(NS(=O)(=O)c2cc(C(=O)O)cs2)c1`, for which the cytotoxicity at 10 µM is -5.25%.

With `CC(C)(C)c1nnnn1CC(=O)N(CCC#N)c1ccccc1`, the cytotoxicity at 10 µM is -14.2%.

Take `COCCN1CC(=O)N2CC[C@@H](O)C[C@H]2C1=O`: the cytotoxicity at 10 µM was -8.03%.

Consider `CS(=O)(=O)CCC(=O)Nc1ccsc1`, for which the cytotoxicity at 10 µM is -3.39%.

For `Cc1cccc(C(C(=O)NCC2(Cn3nc(C)cc3C)CC2)N(C)C)c1` (stereo not drawn), the cytotoxicity at 10 µM came out at 2.18%.

For the compound `CCc1ccc(CN2Cc3nccn3CC(CN3CCOCC3)C2)o1` (stereo not drawn), the cytotoxicity at 10 µM is -87.9%.

The values above are taken from ChEMBL document CHEMBL4513216, “Probing the Open Global Health Chemical Diversity Library for Multistage-Active Starting Points for Next-Generation Antimalarials” (ACS Infect Dis, 2020).
